Consider one molecule from ChEMBL document CHEMBL1131242, “6beta-Acetoxynortropane: a potent muscarinic agonist with apparent selectivity toward M2-receptors” (J Med Chem, 1998).

Broadly, the EC50 is the midpoint of the concentration-response curve. For orientation: Ki means a measure of affinity in units of concentration, obtained from inhibition or displacement. A low value points to tighter binding. As a reminder, the IC50 is the concentration at which inhibition is half-maximal. A high value points to weaker potency.

The target in assay [1] is T1, Muscarinic acetylcholine receptor M3 (Homo sapiens, UniProt P20309). The assay can be described thus: Inhibitory activity against stimulation of [3H]inositol monophosphate accumulation in [3H]inositol-labelled CHO transfected cells mediated by Muscarinic acetylcholine receptor M3.
Target sequence in this assay (P20309 whole entry, looked up): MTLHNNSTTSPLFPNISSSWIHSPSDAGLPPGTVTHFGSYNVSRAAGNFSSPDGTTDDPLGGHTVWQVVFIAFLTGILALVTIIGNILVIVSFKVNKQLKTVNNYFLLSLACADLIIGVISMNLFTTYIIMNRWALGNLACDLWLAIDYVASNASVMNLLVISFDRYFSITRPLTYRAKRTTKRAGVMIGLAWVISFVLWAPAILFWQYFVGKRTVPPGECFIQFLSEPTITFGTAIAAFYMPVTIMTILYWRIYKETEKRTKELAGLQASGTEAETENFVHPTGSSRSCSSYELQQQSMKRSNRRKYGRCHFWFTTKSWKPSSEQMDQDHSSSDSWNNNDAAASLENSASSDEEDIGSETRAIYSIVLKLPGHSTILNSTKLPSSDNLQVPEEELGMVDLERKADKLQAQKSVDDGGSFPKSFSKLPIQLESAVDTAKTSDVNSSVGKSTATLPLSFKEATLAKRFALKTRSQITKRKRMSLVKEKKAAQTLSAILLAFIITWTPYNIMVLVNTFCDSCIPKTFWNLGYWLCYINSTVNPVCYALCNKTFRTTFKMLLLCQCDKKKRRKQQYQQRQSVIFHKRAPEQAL
Assay [2] has as its target T2, Muscarinic acetylcholine receptor M1 (Rattus norvegicus, UniProt P08482).
T2 sequence (P08482 whole entry): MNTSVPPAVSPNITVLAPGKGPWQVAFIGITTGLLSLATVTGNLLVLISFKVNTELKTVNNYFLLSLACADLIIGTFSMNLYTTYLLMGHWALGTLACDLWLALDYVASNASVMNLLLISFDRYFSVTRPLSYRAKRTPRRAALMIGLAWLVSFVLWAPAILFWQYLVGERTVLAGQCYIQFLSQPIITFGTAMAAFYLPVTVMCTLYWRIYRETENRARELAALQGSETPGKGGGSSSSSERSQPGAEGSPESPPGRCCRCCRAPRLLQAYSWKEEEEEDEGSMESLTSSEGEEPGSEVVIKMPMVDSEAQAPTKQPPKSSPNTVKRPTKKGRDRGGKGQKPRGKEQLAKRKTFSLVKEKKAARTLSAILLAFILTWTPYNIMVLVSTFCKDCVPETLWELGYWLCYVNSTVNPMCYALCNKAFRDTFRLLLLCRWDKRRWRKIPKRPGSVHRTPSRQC
The assay can be described thus: Inhibition of binding of [3H]quinuclidinyl benzilate to Muscarinic acetylcholine receptor M1 in rat cerebral cortical membranes at 100 uM concentration. The class given is cell membranes, Membrane. The method, boiled down:
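Rat cortical membranes with 0.2 nM [3H]quinuclidinyl benzilate in HEPES pH 7.4 with 10 mM MgCl2 and 100 mM NaCl, 30 min at 37 °C, triplicate. Atropine 1 µM defined nonspecific binding. Percent inhibition was read at 100 µM test agent; mean ± SEM, n = 4.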

Assay [3] has as its target Muscarinic acetylcholine receptor M4 (Homo sapiens) (UniProt P08173). The assay can be described thus: Inhibition of binding of [3H]quinuclidinyl benzilate to Muscarinic acetylcholine receptor M4 in membranes of transfected CHO cells.
Assay [4] has as its target T1, Muscarinic acetylcholine receptor M3. The assay can be described thus: Inhibition of binding of [3H]quinuclidinyl benzilate to muscarinic receptors in membranes of CHO cells transfected with Muscarinic acetylcholine receptor M3. It counts as cell membranes.
Target sequence in this assay (P20309 whole entry): as the sequence (P20309 whole entry, looked up) above
Assay [5] concerns the target Muscarinic acetylcholine receptor M1 (Homo sapiens) (UniProt P11229). The assay can be described thus: Inhibitory activity against stimulation of [3H]inositol monophosphate accumulation in [3H]inositol-labelled CHO transfected cells mediated by Muscarinic acetylcholine receptor M1.
Assay [6] addresses T3, Muscarinic acetylcholine receptor M2 (Homo sapiens, UniProt P08172).
T3 sequence (P08172 whole entry): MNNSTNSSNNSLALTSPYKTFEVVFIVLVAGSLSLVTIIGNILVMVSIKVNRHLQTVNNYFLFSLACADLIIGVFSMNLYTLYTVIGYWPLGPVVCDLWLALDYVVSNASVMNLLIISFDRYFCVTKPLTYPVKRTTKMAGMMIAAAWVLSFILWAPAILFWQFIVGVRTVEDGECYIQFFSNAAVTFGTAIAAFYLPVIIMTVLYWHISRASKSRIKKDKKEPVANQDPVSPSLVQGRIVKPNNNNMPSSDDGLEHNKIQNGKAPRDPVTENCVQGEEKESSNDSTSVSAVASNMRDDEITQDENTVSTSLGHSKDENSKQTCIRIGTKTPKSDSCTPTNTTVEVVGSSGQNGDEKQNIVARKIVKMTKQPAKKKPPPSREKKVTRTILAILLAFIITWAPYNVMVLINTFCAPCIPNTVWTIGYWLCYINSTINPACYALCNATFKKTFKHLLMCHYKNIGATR
The assay can be described thus: Inhibitory activity against [3H]quinuclidinyl Benzilate binding to Muscarinic acetylcholine receptor M2 in the absence of GTP. The method, boiled down:
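Membranes from CHO cells expressing human M2 receptor. Competition against 0.1 nM [3H]quinuclidinyl benzilate in 25 mM sodium phosphate pH 7.4, 5 mM MgCl2, without or with 10 μM GTP; 30 min at 37 °C, triplicate. Nonspecific binding with 1 μM atropine. Filtration, scintillation counting.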

The target of assay [7] is Muscarinic acetylcholine receptor M2 (Homo sapiens) (UniProt P08172). The assay can be described thus: Inhibition of binding of [3H]quinuclidinyl benzilate to Muscarinic acetylcholine receptor M2 in membranes of transfected CHO cells.
In assay [8] the target is T2, Muscarinic acetylcholine receptor M1. The assay can be described thus: The compound was evaluated for inhibition of binding of [3H]quinuclidinyl benzilate to Muscarinic acetylcholine receptor M1 in Rat Cerebral Cortical Membranes. The method in brief:
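Rat cerebral cortex membranes were homogenised in 50 mM Tris-HCl pH 7.4 and diluted in HEPES binding buffer. They were incubated with 0.2 nM [3H]quinuclidinyl benzilate in 20 mM HEPES pH 7.4 with 10 mM MgCl2 and 100 mM NaCl for 30 min at 37 °C, in triplicate. Nonspecific binding used 1 µM atropine. Filtration was followed by scintillation counting.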

The target is the same in assay [9]. The assay can be described thus: Inhibition of binding of [3H]oxotremorine M to Muscarinic acetylcholine receptor M1 in rat cerebral cortical membranes. The class given is cell membranes, Membrane. The method, boiled down: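 Agonist radioligand assay: rat cortical membranes with 2 nM [3H]oxotremorine M in 25 mM sodium phosphate pH 7.4 with 5 mM MgCl2, 2 h at 25 °C, in triplicate. Nonspecific binding used 5 µM atropine. Filtration followed by scintillation counting.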

Muscarinic acetylcholine receptor M1 (Homo sapiens), sequence (P11229 whole entry, looked up): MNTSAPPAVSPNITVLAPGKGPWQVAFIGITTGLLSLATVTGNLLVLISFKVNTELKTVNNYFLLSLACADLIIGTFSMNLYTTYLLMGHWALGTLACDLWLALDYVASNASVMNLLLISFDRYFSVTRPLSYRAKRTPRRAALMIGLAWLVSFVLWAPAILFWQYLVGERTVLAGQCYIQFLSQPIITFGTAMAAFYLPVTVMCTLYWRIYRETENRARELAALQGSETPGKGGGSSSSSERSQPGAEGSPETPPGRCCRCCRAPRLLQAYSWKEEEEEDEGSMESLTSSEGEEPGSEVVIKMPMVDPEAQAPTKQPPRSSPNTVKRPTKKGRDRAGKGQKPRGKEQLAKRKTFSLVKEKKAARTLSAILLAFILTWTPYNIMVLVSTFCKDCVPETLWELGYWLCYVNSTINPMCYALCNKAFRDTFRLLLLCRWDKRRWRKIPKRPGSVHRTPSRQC

In the case of `CC(=O)OC1CC2CCCC1N2` (centres undefined), the EC50 came out at 0.0036 µM in assay [1] and 0.023 µM in assay [5]. The Ki in [2] worked out at 22 µM; in [3], 0.033 µM; in assay [4], 0.68 µM; in assay [7] it was 0.0026 µM; in assay [8], 22 µM; in assay [9] it was 0.0056 µM. In [6], this molecule displayed an IC50 of 0.017 µM.
